Assay results: ChEMBL document CHEMBL1155222, “Synthesis and anticancer activity of N-bis(trifluoromethyl)alkyl-N'-thiazolyl and N-bis(trifluoromethyl)alkyl-N'-benzothiazolyl ureas” (2009)

Experiments:
Assay type in all cases: functional
K562 = test: Anticancer activity against human K562 cells after 48 hrs by sulforhodamine B assay; details: K562, 48 h
Summary of the method: (§1)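 NCI 60-cell-line screen. Cells grown in RPMI 1640 with 5% FBS and 2 mM L-glutamine, plated at 5000–40,000 cells/well, and preincubated 24 h at 37 °C under 5% CO2. Compounds were taken from DMSO stocks and tested at five final concentrations, 10^-4 to 10^-8 M, for 48 h. Cells were TCA-fixed, stained with 0.4% SRB, and read at 515 nm. GI50, TGI and LC50 were derived as log molar values.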

SN12C = test: Anticancer activity against human SN12C cells after 48 hrs by sulforhodamine B assay
Summary of the method: (§2)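 NCI 60-cell-line panel; cells grown in RPMI 1640 with 5% FBS and 2 mM L-glutamine, plated at 5000–40,000 cells/well and preincubated 24 h at 37 °C, 5% CO2. Compounds came from DMSO stocks diluted in medium with gentamicin and were tested at five final concentrations, 10^-4 to 10^-8 M, for 48 h. Cells were fixed with TCA, stained with SRB and read at 515 nm. GI50, TGI and LC50 were derived as log molar values.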

HOP-92 = test: Anticancer activity against human HOP92 cells after 48 hrs by sulforhodamine B assay; details: HOP-92, 48 h; summary of the method: as §1
UACC-257 = test: Anticancer activity against human UACC257 cells after 48 hrs by sulforhodamine B assay; details: UACC-257, 48 h; summary of the method: as §2
UACC-62 = test: Anticancer activity against human UACC62 cells after 48 hrs by sulforhodamine B assay; details: UACC-62, 48 h; summary of the method: as §2
UO-31 = test: Anticancer activity against human UO31 cells after 48 hrs by sulforhodamine B assay; details: UO-31, 48 h; summary of the method: as §2
EKVX = test: Anticancer activity against human EKVX cells after 48 hrs by sulforhodamine B assay; summary of the method: as §1
786-0 = test: Anticancer activity against human 786-0 cells after 48 hrs by sulforhodamine B assay; details: 786-0, 48 h; summary of the method: as §1
SF-268 = test: Anticancer activity against human SF268 cells after 48 hrs by sulforhodamine B assay; details: SF-268, 48 h; summary of the method: as §1
NCI/ADR-RES = test: Anticancer activity against human NCI/ADR-RES cells after 48 hrs by sulforhodamine B assay; summary of the method: as §1
SK-MEL-2 = test: Anticancer activity against human SK-MEL-2 cells after 48 hrs by sulforhodamine B assay; details: SK-MEL-2, 48 h; summary of the method: as §1
SNB-75 = test: Anticancer activity against human SNB75 cells after 48 hrs by sulforhodamine B assay; details: SNB-75, 48 h; summary of the method: as §2
CCRF-CEM = test: Anticancer activity against human CCRF-CEM cells after 48 hrs by sulforhodamine B assay; summary of the method: as §1
T47D = test: Anticancer activity against human T47D cells after 48 hrs by sulforhodamine B assay; summary of the method: as §2
IGROV-1 = test: Anticancer activity against human IGROV1 cells after 48 hrs by sulforhodamine B assay; details: IGROV-1, 48 h; summary of the method: as §1
HCT-116 = test: Anticancer activity against human HCT116 cells after 48 hrs by sulforhodamine B assay; details: HCT-116, 48 h; summary of the method: as §1
A498 = test: Anticancer activity against human A498 cells after 48 hrs by sulforhodamine B assay; details: A498, 48 h; summary of the method: as §1
SK-MEL-28 = test: Anticancer activity against human SK-MEL-28 cells after 48 hrs by sulforhodamine B assay; details: SK-MEL-28, 48 h; summary of the method: as §1
SF-539 = test: Anticancer activity against human SF539 cells after 48 hrs by sulforhodamine B assay; details: SF-539, 48 h; summary of the method: as §1
PC-3 = test: Anticancer activity against human PC3 cells after 48 hrs by sulforhodamine B assay; details: PC-3, 48 h; summary of the method: as §1
OVCAR-4 = test: Anticancer activity against human OVCAR4 cells after 48 hrs by sulforhodamine B assay; details: OVCAR-4, 48 h; summary of the method: as §1
M14 = test: Anticancer activity against human M14 cells after 48 hrs by sulforhodamine B assay; details: M14, 48 h; summary of the method: as §1
MDA-MB-231 = test: Anticancer activity against human MDA-MB-231 cells after 48 hrs by sulforhodamine B assay; details: MDA-MB-231, 48 h; summary of the method: as §1
RXF 393 = test: Anticancer activity against human RXF393 cells after 48 hrs by sulforhodamine B assay; details: RXF 393, 48 h; summary of the method: as §1
NCI-H226 = test: Anticancer activity against human NCI-H226 cells after 48 hrs by sulforhodamine B assay; details: NCI-H226, 48 h; summary of the method: as §1
MCF7 = test: Anticancer activity against human MCF7 cells after 48 hrs by sulforhodamine B assay; details: MCF7, 48 h; summary of the method: as §1
SK-OV-3 = test: Anticancer activity against human SKOV3 cells after 48 hrs by sulforhodamine B assay; details: SK-OV-3, 48 h; summary of the method: as §1
CAKI-1 = test: Anticancer activity against human Caki1 cells after 48 hrs by sulforhodamine B assay; details: CAKI-1, 48 h; summary of the method: as §1
HT-29 = test: Anticancer activity against human HT-29 cells after 48 hrs by sulforhodamine B assay; details: HT-29, 48 h; summary of the method: as §1
NCI-H522 = test: Anticancer activity against human NCI-H522 cells after 48 hrs by sulforhodamine B assay; details: NCI-H522, 48 h; summary of the method: as §1
OVCAR-3 = test: Anticancer activity against human OVCAR-3 cells after 48 hrs by sulforhodamine B assay; details: OVCAR-3, 48 h; summary of the method: as §1
COLO 205 = test: Anticancer activity against human COLO205 cells after 48 hrs by sulforhodamine B assay; details: COLO 205, 48 h; summary of the method: as §1
OVCAR-8 = test: Anticancer activity against human OVCAR8 cells after 48 hrs by sulforhodamine B assay; details: OVCAR-8, 48 h; summary of the method: as §1
SK-MEL-5 = test: Anticancer activity against human SK-MEL-5 cells after 48 hrs by sulforhodamine B assay; details: SK-MEL-5, 48 h; summary of the method: as §1
MDA-MB-435 = test: Anticancer activity against human MDA-MB-435 cells after 48 hrs by sulforhodamine B assay; details: MDA-MB-435, 48 h; summary of the method: as §1
ACHN = test: Anticancer activity against human ACHN cells after 48 hrs by sulforhodamine B assay; summary of the method: as §1
[1] = Anticancer activity against human Hs 578T cells after 48 hrs by sulforhodamine B assay; summary of the method: as §1
HCT-15 = test: Anticancer activity against human HCT15 cells after 48 hrs by sulforhodamine B assay; details: HCT-15, 48 h; summary of the method: as §1
LOX IMVI = test: Anticancer activity against human LOXIMVI cells after 48 hrs by sulforhodamine B assay; summary of the method: as §1
OVCAR-5 = test: Anticancer activity against human OVCAR5 cells after 48 hrs by sulforhodamine B assay; details: OVCAR-5, 48 h; summary of the method: as §1
BT-549 = test: Anticancer activity against human BT549 cells after 48 hrs by sulforhodamine B assay; details: BT-549, 48 h; summary of the method: as §1
U-251 = test: Anticancer activity against human U251 cells after 48 hrs by sulforhodamine B assay; details: U-251, 48 h; summary of the method: as §2
A549 = test: Anticancer activity against human A549 cells after 48 hrs by sulforhodamine B assay; details: A549, 48 h; summary of the method: as §1
MOLT-4 = test: Anticancer activity against human MOLT4 cells after 48 hrs by sulforhodamine B assay; details: MOLT-4, 48 h; summary of the method: as §1

CCC(NC(=O)Nc1nc2ccccc2s1)(C(F)(F)F)C(F)(F)F
GI50 (K562): 23.4 µM | GI50 (SN12C): 16.2 µM | GI50 (HOP-92): 19.1 µM | GI50 (UACC-257): 20 µM | GI50 (UACC-62): 15.5 µM | GI50 (UO-31): 4.68 µM | GI50 (EKVX): 17 µM | GI50 (786-0): 20 µM | GI50 (SF-268): 17 µM | GI50 (NCI/ADR-RES): 19.5 µM | GI50 (SK-MEL-2): 15.8 µM | GI50 (SNB-75): 1.45 µM | GI50 (CCRF-CEM): 23.4 µM | GI50 (T47D): 15.5 µM | GI50 (IGROV-1): 17 µM | GI50 (HCT-116): 18.2 µM | GI50 (A498): 13.5 µM | GI50 (SK-MEL-28): 17.8 µM | GI50 (SF-539): 18.2 µM | GI50 (PC-3): 18.2 µM | GI50 (OVCAR-4): 18.6 µM | GI50 (M14): 18.6 µM | GI50 (MDA-MB-231): 16.2 µM | GI50 (RXF 393): 17.4 µM | GI50 (NCI-H226): 15.8 µM | GI50 (MCF7): 15.8 µM | GI50 (SK-OV-3): 17.8 µM | GI50 (CAKI-1): 19.1 µM | GI50 (HT-29): 19.5 µM | GI50 (NCI-H522): 17 µM | GI50 (OVCAR-3): 16.6 µM | GI50 (COLO 205): 16.2 µM | GI50 (OVCAR-8): 18.2 µM | GI50 (SK-MEL-5): 17.8 µM | GI50 (MDA-MB-435): 20 µM | GI50 (ACHN): 18.2 µM | GI50 [1]: 21.4 µM | GI50 (HCT-15): 17.8 µM | GI50 (LOX IMVI): 18.2 µM | GI50 (OVCAR-5): 19.5 µM | GI50 (BT-549): 18.2 µM | GI50 (U-251): 17.4 µM | GI50 (A549): 15.8 µM | GI50 (MOLT-4): 29.5 µM

O=C(Nc1nc2ccccc2s1)NC(C(F)(F)F)C(F)(F)F
GI50 (K562): 25.1 µM | GI50 (SN12C): 14.1 µM | GI50 (HOP-92): 33.9 µM | GI50 (UACC-257): 20.4 µM | GI50 (UACC-62): 24.5 µM | GI50 (UO-31): 3.24 µM | GI50 (EKVX): 20.9 µM | GI50 (786-0): 28.8 µM | GI50 (SF-268): 29.5 µM | GI50 (NCI/ADR-RES): 27.5 µM | GI50 (SK-MEL-2): 22.9 µM | GI50 (SNB-75): 17 µM | GI50 (CCRF-CEM): 33.1 µM | GI50 (T47D): 17 µM | GI50 (IGROV-1): 38 µM | GI50 (HCT-116): 16.6 µM | GI50 (A498): 20 µM | GI50 (SK-MEL-28): 35.5 µM | GI50 (SF-539): 26.9 µM | GI50 (PC-3): 25.1 µM | GI50 (OVCAR-4): 28.8 µM | GI50 (M14): 19.1 µM | GI50 (MDA-MB-231): 22.4 µM | GI50 (RXF 393): 28.2 µM | GI50 (NCI-H226): 25.7 µM | GI50 (MCF7): 28.2 µM | GI50 (SK-OV-3): 30.9 µM | GI50 (CAKI-1): 28.8 µM | GI50 (HT-29): 19.5 µM | GI50 (NCI-H522): 14.1 µM | GI50 (OVCAR-3): 18.2 µM | GI50 (COLO 205): 17.8 µM | GI50 (OVCAR-8): 33.9 µM | GI50 (SK-MEL-5): 15.5 µM | GI50 (MDA-MB-435): 31.6 µM | GI50 (ACHN): 28.2 µM | GI50 [1]: 26.9 µM | GI50 (HCT-15): 25.7 µM | GI50 (LOX IMVI): 22.9 µM | GI50 (OVCAR-5): 27.5 µM | GI50 (BT-549): 28.2 µM | GI50 (U-251): 24.5 µM | GI50 (A549): 26.9 µM | GI50 (MOLT-4): 29.5 µM
